According to publication PMC8717358 (Journal of the American Chemical Society, 2021):
Changes are numbered by the printed parent chain.

How the values were obtained:
[1] = target: T1, Med25 AcID fl-VP16(465–490) (Homo sapiens, UniProt Q71SY5); assay type: binding
T1 sequence (Q71SY5 389-543 limits assumed): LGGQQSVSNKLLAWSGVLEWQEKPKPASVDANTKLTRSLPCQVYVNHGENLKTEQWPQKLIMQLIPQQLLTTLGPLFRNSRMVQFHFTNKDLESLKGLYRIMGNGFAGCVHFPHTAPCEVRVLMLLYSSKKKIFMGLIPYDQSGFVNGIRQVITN

[2] = target: T2, Med25 AcID (Homo sapiens, UniProt Q71SY5); assay: Mass spectrometry; assay type: binding; conditions: mass spectrometry
T2 sequence (Q71SY5 389-543 limits assumed): T1 sequence (Q71SY5 389-543 limits assumed)

[3] = target: IBiD ACTR (Homo sapiens, UniProt Q92793); assay type: binding
[4] = target: T3, Med25 AcID (Homo sapiens, UniProt Q71SY5, K519R); assay: Mass spectrometry; assay type: binding; conditions: Med25 K519R mutant
T3 sequence (Q71SY5 394-543 K519R): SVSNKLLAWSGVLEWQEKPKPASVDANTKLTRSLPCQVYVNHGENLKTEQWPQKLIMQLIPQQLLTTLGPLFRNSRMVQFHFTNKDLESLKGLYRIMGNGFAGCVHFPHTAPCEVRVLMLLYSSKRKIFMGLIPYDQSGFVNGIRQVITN

[5] = target: T4, Med25 AcID (Homo sapiens, UniProt Q71SY5, K520R); assay: Mass spectrometry; assay type: binding; conditions: Med25 K520R mutant
T4 sequence (Q71SY5 394-543 K520R): T3 sequence (Q71SY5 394-543 K519R) with R126K, K127R

[6] = target: T5, Med25 AcID ETV5 (Homo sapiens, UniProt Q71SY5); assay: Fluorescence polarization inhibition of Med25 AcID ETV5 interaction; conditions: H1 binding surface
T5 sequence (Q71SY5 389-543 limits assumed): T1 sequence (Q71SY5 389-543 limits assumed)

[7] = target: T6, Med25 ATF6α (Homo sapiens, UniProt Q71SY5); assay: Fluorescence polarization inhibition of Med25 ATF6α interaction; conditions: H2 binding surface
T6 sequence (Q71SY5 389-543 limits assumed): T1 sequence (Q71SY5 389-543 limits assumed)

[8] = target: T7, full-length Med25 (Homo sapiens, UniProt Q71SY5); assay: Cellular thermal shift assay in HeLa cell nuclear extracts; assay type: cell-based; conditions: 25 μM NA
T7 sequence (Q71SY5 1-747): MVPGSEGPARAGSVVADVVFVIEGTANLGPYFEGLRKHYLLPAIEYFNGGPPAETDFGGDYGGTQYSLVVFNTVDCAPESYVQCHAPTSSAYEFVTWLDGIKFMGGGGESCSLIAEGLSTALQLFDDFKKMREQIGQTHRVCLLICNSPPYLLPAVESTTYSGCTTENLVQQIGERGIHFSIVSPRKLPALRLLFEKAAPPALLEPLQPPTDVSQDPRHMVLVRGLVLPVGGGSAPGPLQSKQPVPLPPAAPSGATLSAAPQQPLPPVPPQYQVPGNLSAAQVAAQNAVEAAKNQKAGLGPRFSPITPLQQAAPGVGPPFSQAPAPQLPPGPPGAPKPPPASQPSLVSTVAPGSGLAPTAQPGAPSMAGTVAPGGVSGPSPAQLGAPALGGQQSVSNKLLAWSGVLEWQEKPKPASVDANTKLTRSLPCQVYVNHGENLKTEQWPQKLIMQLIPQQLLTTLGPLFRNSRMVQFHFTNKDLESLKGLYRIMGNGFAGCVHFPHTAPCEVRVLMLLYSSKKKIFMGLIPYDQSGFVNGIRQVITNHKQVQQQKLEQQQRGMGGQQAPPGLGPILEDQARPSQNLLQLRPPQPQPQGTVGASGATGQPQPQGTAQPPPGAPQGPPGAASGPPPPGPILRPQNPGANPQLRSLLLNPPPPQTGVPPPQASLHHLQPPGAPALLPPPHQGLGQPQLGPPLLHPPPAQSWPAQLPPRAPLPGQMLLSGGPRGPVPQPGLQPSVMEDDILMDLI
How it was run: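 HeLa cell nuclear extracts were dosed with 25 μM test compound or an equivalent amount of DMSO vehicle. Samples were then heated across a range of temperatures to assess thermal stabilization of Med25.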

[9] = target: T8, Med25 ETV5 complex (Homo sapiens, UniProt Q71SY5); assay: Co-immunoprecipitation of ETV5 with Med25 in HeLa cells; assay type: cell-based; conditions: 25 μM NA
T8 sequence (Q71SY5 1-747): T7 sequence (Q71SY5 1-747)

[10] = tested on: MDA-MB-231 cells; assay: Isobologram synergy with lapatinib, cell viability assay; assay type: cell-based; conditions: fixed dose ratios, 2 days, MTT
[11] = tested on: MMP2 transcript; assay: qPCR analysis of MMP2 transcript levels in VARI068 cells; assay type: cell-based; conditions: normalized to RPL19
How it was run: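 Test compound- or vehicle-treated cells were assayed by qPCR for MMP2 transcript, normalized to reference gene RPL19. Runs were technical triplicates in biological duplicate and averaged.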

[12] = target: T8, Med25 ETV5 complex; assay: Co-immunoprecipitation of ETV5 with Med25 in VARI068 cells; assay type: cell-based
How it was run: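 Cells were treated with test compound. ETV5 was co-immunoprecipitated with Med25 and detected by Western blot.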

Compound `COc1cc(C(=O)O)c2c(c1C)OC(=O)c1c(C)cc(O)c(C=O)c1O2` [PA, psoromic acid] has an IC50 [1] of 3.9 ± 0.3 µM.
In the case of `O=Cc1ccccc1O` [salicylaldehyde], the “impact on binding of activators to Med25 AcID” value [1] is reported as “does not impact binding of activators” and the “covalent adduct formation with Med25 AcID” value (from here on “covalent adduct formation”) [2] is reported as “efficiently labels Med25 AcID”.
In the case of `COc1cc(C)c2c(c1C=O)Oc1c(c(C)c(O)c3c1C(O)OC3=O)OC2=O` (centres unmarked) [Stictic acid], the IC50 [1] is reported as over 250 µM.
`Cc1cc(O)c(C=O)c2c1C(=O)Oc1c(C)c(O)c3c(c1O2)C(O)OC3=O` (centres unmarked) [NA, norstictic acid] was tested, and the “time at which significant inhibition was observed” value ([1]; time-course experiment) was 5 min, the IC50 [3] was over 250 µM and the “covalent adduct formation” value [2] was “concentration-dependent covalent adduct(s)”. For the same compound, the “reduction in mass abundance of the +1 covalent adduct” value [4] was 53%, the “reduction in mass abundance of the NA covalent adduct” value [5] was 22% and the “inhibition of Med25 PPI with ETV5” value [6] was “inhibits”. For the same compound, the “inhibition of Med25 PPI with ATF6α” value [7] was “inhibits”, the “thermal stabilization of endogenous Med25” value [8] was “stabilizes endogenous Med25 protein” and the “formation of Med25 ETV5 complex” value [9] was “blocks the formation of the Med25 ETV5 complex”. For the same compound, the synergy with lapatinib [10] was “strong synergy was observed”, the “MMP2 transcript levels relative to vehicle” value [11] was “substantial downregulation of MMP2” and the “formation of Med25 ETV5 complex” value [12] was “blocks the Med25 ETV5 complex”.
With `COc1cc(C)c(C(=O)Oc2cc(C)c(C(=O)O)c(O)c2C)c(O)c1C=O` [baeomycesic acid] the “covalent adduct formation” value [2] was “covalent adducts with Med25 were observed”.
